Measured values: ChEMBL document CHEMBL4414574, “Structure-Based Discovery and Development of a Series of Potent and Selective Bromodomain and Extra-Terminal Protein Inhibitors” (J Med Chem, 2019)
The source made the active and inactive calls. No cut-off for these calls is given here.

Legend:
RKO [1] = test: Induction of cell cycle arrest in human RKO cells assessed as increase in accumulation at G1 phase at 100 nM after 24 hrs by propidium iodide staining based flow cytometric analysis; assay type: functional
Cytochrome P450 1A2 = biological target: T1, Cytochrome P450 1A2 (Homo sapiens, UniProt P05177); test: Time-dependent inhibition of CYP1A2 in human liver microsomes at 10 uM using phenacetin as substrate preincubated up to 30 mins followed by NADPH generating system addition and measured after 10 mins; assay type: ADME
T1 sequence (P05177 whole entry): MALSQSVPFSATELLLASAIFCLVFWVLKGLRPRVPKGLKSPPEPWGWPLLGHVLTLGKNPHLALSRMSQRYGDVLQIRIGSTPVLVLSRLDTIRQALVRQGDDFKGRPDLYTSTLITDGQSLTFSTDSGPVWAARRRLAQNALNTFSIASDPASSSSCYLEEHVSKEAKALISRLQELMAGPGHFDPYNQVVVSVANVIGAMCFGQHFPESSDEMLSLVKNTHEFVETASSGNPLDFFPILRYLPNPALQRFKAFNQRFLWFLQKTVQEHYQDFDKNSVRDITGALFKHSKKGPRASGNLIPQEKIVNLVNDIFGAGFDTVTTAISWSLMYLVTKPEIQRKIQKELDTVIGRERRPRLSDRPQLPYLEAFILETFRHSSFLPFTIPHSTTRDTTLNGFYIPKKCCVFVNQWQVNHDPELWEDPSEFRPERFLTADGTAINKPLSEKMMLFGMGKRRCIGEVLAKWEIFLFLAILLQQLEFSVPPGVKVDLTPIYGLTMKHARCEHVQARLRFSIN
Summary of the method: (§1)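 Human liver microsomes 0.2 mg/mL, 100 mM phosphate pH 7.4, 10 μM test compound, preincubated 0, 5, 10 and 30 min at 37 °C; then NADPH plus probe cocktail (5 μM midazolam, 50 μM testosterone, 5 μM dextromethorphan, 10 μM diclofenac, 50 μM phenacetin, 50 μM S-(+)-mephenytoin) added; 10 min reaction; kobs in units of 10^-4/min.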

MV4-11 [2] = test: Induction of apoptosis in human MV4-11 cells assessed as increase in cleaved caspase-8 level after 24 hrs by Western blot analysis; assay type: functional, cell-based
Summary of the method: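 MV4-11 cells exposed to test agent at the indicated doses for 24 h. Lysates immunoblotted for full-length and cleaved caspase-3, -7, -8 and -9, with GAPDH as the loading reference.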

A549 = test: Antiproliferative activity against human A549 cells after 72 hrs by CCK8 or SRB assay; assay type: functional, cell-based
MV4-11 [3] = test: Induction of apoptosis in human MV4-11 cells assessed as reduction in BID level after 24 hrs by Western blot analysis; assay type: functional, cell-based
Summary of the method: (§2)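 MV4-11 cells exposed to compound at the indicated doses for 24 h; lysates probed by Western blotting for the target protein, with GAPDH as loading control.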

[4] = Clearance in rat liver microsomes; assay type: ADME, Microsome; details: read-out: CLH
Cytochrome P450 2C19 = Cytochrome P450 2C19 (Homo sapiens, UniProt P33261); test: Time-dependent inhibition of CYP2C19 in human liver microsomes at 10 uM using mephenytoin as substrate preincubated up to 30 mins followed by NADPH generating system addition and measured after 10 mins; assay type: ADME; summary of the method: as §1
MV4-11 [5] = test: Induction of apoptosis in human MV4-11 cells assessed as reduction in BIM level after 24 hrs by Western blot analysis; assay type: functional, cell-based; summary of the method: as §2
MV4-11 [6] = test: Antitumor activity against human MV4-11 cells xenografted in Balb/c nude mouse assessed as tumor growth inhibition at 25 mg/kg, po administered once daily and measured twice a week by caliper method relative to control; assay type: functional; details: MV4-11, po, read-out: TGI
[7] = AUC (0 to infinity) in ICR mouse brain at 50 mg/kg, po administered via gavage measured after 0.25 to 24 hrs by UPLC/MS analysis; assay type: ADME, organism-based; design: dose 50 mg/kg, route oral, time infinity
Summary of the method: (§3)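 Male ICR mice were dosed orally in 1% DMSO/0.5% HPMC vehicle. Plasma (and brain, where stated) concentrations gave Tmax, Cmax, T1/2, AUC0-t and AUC0-inf.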

RKO [8] = test: Antiproliferative activity against human RKO cells after 72 hrs by CCK8 or SRB assay; assay type: functional, cell-based
[9] = biological target: Histone acetyltransferase p300 (Homo sapiens) (UniProt Q09472); test: Inhibition of EP300 (unknown origin) at 1 uM
Summary of the method: (§4)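 Bromodomain binding panel (32 bromodomains) screened at 1 μM; primary binding read-out reported as percent of control, lower values meaning stronger binding.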

[10] = biological target: T2, Bromodomain-containing protein 4 (Homo sapiens, UniProt O60885); test: Inhibition of BRD4 bromodomain 2 (unknown origin)
MV4-11 [11] = test: Induction of apoptosis in human MV4-11 cells assessed as reduction in BCL-2 mRNA expression after 24 hrs by real time qPCR analysis; assay type: functional, cell-based
[12] = biological target: Bromodomain-containing protein 2 (Homo sapiens) (UniProt P25440); test: Inhibition of BRD2 bromodomain 2 (unknown origin); summary of the method: as §4
[13] = Cmax in rat brain at 50 mg/kg, po; assay type: ADME, organism-based; design: dose 50 mg/kg, route oral
[14] = biological target: T2, Bromodomain-containing protein 4; test: Binding affinity to human partial length BRD4 bromodomain 1 long isoform (N44 to E168 residues) expressed in Escherichia coli BL21 cells assessed as residual binding level at 1 uM measured after 1 hr by quantitative PCR based BROMOscan assay relative to control
Summary of the method: (§5)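 A BROMOScan competition-binding panel of 32 bromodomains was run at a single 1 μM compound concentration. Results are primary-screen 'Percent Control', where lower values indicate stronger binding.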

Homo sapiens = species: Homo sapiens; test: Antiproliferative activity against human TY82 cells after 72 hrs by CCK8 or SRB assay; assay type: functional, cell-based
[15] = biological target: Bromodomain and PHD finger-containing protein 3 (Homo sapiens) (UniProt Q9ULD4); test: Binding affinity to human partial length BRPF3 (E588 to G701 residues) expressed in Escherichia coli BL21 cells assessed as residual binding level at 1 uM measured after 1 hr by quantitative PCR based BROMOscan assay relative to control; summary of the method: as §5
[16] = AUC (0 to t) in ICR mouse plasma at 50 mg/kg, po administered via gavage measured after 0.25 to 24 hrs by UPLC/MS analysis; assay type: ADME, organism-based; design: time lower 0.25 hr, dose 50 mg/kg, time upper 24 hr, route oral; summary of the method: as §3
MV4-11 [17] = test: Induction of apoptosis in human MV4-11 cells assessed as induction of PARP cleavage at 10 to 1000 nM after 24 hrs by Western blot analysis; assay type: functional, cell-based; summary of the method: as §2
[18] = AUC (0 to infinity) in ICR mouse plasma at 50 mg/kg, po administered via gavage measured after 0.25 to 24 hrs by UPLC/MS analysis; assay type: ADME, organism-based; design: dose 50 mg/kg, route oral, time infinity; summary of the method: as §3
[19] = AUC (0 to t) in rat brain at 50 mg/kg, po; assay type: ADME, organism-based
Summary of the method: (§6)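 Compound was given orally or intravenously in 1% DMSO/0.5% HPMC vehicle. Concentrations in plasma, or in brain where stated, gave Tmax, Cmax, T1/2, AUC0-t and AUC0-inf.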

[20] = AUC (0 to t) in dog plasma at 1 mg/kg, iv; assay type: ADME, organism-based, Canis lupus familiaris; summary of the method: as §6
[21] = Half life in rat plasma at 10 mg/kg, po; assay type: ADME, organism-based
[22] = Cmax in ICR mouse at 10 mg/kg, po administered via gavage measured after 0.25 to 24 hrs by UPLC/MS analysis; assay type: ADME, organism-based; design: dose 10 mg/kg, route oral; details: in vivo
Summary of the method: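 Male ICR mice dosed orally in 1% DMSO/0.5% HPMC vehicle; plasma or brain drug levels used to derive Tmax, Cmax, AUC0-t, AUC0-inf and T1/2.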

Sequence of Bromodomain and PHD finger-containing protein 3 (Homo sapiens) (Q9ULD4 whole entry, the tested form may be a part): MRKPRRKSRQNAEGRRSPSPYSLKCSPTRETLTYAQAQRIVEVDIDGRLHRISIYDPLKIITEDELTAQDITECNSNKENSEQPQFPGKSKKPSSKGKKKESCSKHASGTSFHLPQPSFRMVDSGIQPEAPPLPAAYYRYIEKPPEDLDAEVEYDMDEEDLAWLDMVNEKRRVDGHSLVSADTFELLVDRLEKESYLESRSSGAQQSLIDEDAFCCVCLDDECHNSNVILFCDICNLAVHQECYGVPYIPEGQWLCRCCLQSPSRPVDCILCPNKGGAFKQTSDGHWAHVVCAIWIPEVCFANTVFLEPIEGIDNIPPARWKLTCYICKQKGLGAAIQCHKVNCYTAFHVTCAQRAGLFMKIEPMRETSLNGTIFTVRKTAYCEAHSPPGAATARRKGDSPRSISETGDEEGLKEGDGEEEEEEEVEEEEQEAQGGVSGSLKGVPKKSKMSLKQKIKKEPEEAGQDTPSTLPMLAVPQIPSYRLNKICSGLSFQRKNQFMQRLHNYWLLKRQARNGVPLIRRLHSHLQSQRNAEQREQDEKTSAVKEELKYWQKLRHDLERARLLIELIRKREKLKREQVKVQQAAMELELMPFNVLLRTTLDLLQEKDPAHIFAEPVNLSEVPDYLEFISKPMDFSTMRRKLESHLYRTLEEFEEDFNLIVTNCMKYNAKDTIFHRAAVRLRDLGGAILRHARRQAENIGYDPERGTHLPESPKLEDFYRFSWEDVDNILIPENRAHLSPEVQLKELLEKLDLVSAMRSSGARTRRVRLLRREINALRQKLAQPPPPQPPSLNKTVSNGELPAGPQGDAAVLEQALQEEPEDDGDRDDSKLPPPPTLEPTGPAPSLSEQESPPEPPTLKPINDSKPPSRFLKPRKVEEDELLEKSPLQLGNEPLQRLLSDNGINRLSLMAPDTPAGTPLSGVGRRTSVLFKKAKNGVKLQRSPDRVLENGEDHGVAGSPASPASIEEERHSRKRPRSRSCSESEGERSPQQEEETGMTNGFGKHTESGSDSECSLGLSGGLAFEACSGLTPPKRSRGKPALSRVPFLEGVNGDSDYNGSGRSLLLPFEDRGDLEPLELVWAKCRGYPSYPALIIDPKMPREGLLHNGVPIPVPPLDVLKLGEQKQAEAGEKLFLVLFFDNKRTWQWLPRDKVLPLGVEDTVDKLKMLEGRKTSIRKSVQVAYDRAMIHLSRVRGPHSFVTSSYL
Sequence of Cytochrome P450 2C19 (P33261 whole entry): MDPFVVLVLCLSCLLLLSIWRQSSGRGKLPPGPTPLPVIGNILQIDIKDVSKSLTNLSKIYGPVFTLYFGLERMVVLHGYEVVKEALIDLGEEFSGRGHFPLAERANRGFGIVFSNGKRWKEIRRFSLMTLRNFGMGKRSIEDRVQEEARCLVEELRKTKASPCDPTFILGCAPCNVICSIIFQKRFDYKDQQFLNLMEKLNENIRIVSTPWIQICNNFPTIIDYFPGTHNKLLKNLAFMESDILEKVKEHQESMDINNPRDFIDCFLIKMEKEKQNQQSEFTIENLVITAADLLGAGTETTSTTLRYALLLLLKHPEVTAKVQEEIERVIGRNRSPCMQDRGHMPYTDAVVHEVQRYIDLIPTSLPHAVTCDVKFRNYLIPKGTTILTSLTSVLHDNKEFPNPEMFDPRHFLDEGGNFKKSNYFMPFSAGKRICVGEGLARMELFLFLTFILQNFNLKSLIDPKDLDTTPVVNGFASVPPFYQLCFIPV
Sequence of Bromodomain-containing protein 2 (Homo sapiens) (P25440 whole entry, looked up): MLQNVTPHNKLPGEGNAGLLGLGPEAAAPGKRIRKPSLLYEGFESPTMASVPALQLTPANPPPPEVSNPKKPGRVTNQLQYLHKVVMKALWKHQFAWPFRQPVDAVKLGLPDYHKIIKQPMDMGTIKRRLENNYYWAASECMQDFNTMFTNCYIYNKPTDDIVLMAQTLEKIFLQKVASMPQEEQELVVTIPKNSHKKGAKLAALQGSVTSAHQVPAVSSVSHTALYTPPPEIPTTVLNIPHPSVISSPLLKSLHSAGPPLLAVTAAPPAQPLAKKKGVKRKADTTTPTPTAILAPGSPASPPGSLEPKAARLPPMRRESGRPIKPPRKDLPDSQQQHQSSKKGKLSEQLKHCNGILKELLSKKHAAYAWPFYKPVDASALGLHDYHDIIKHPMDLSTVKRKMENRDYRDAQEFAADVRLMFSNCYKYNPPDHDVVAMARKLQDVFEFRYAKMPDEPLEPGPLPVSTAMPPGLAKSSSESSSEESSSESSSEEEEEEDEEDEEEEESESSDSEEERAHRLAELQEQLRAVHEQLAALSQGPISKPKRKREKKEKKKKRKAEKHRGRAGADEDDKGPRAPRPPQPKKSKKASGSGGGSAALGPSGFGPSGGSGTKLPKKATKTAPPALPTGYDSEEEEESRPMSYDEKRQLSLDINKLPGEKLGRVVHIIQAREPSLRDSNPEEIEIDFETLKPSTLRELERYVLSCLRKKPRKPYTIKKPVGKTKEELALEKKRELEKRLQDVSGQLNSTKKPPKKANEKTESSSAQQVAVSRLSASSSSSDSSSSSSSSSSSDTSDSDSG
Sequence of Histone acetyltransferase p300 (Homo sapiens) (Q09472 whole entry): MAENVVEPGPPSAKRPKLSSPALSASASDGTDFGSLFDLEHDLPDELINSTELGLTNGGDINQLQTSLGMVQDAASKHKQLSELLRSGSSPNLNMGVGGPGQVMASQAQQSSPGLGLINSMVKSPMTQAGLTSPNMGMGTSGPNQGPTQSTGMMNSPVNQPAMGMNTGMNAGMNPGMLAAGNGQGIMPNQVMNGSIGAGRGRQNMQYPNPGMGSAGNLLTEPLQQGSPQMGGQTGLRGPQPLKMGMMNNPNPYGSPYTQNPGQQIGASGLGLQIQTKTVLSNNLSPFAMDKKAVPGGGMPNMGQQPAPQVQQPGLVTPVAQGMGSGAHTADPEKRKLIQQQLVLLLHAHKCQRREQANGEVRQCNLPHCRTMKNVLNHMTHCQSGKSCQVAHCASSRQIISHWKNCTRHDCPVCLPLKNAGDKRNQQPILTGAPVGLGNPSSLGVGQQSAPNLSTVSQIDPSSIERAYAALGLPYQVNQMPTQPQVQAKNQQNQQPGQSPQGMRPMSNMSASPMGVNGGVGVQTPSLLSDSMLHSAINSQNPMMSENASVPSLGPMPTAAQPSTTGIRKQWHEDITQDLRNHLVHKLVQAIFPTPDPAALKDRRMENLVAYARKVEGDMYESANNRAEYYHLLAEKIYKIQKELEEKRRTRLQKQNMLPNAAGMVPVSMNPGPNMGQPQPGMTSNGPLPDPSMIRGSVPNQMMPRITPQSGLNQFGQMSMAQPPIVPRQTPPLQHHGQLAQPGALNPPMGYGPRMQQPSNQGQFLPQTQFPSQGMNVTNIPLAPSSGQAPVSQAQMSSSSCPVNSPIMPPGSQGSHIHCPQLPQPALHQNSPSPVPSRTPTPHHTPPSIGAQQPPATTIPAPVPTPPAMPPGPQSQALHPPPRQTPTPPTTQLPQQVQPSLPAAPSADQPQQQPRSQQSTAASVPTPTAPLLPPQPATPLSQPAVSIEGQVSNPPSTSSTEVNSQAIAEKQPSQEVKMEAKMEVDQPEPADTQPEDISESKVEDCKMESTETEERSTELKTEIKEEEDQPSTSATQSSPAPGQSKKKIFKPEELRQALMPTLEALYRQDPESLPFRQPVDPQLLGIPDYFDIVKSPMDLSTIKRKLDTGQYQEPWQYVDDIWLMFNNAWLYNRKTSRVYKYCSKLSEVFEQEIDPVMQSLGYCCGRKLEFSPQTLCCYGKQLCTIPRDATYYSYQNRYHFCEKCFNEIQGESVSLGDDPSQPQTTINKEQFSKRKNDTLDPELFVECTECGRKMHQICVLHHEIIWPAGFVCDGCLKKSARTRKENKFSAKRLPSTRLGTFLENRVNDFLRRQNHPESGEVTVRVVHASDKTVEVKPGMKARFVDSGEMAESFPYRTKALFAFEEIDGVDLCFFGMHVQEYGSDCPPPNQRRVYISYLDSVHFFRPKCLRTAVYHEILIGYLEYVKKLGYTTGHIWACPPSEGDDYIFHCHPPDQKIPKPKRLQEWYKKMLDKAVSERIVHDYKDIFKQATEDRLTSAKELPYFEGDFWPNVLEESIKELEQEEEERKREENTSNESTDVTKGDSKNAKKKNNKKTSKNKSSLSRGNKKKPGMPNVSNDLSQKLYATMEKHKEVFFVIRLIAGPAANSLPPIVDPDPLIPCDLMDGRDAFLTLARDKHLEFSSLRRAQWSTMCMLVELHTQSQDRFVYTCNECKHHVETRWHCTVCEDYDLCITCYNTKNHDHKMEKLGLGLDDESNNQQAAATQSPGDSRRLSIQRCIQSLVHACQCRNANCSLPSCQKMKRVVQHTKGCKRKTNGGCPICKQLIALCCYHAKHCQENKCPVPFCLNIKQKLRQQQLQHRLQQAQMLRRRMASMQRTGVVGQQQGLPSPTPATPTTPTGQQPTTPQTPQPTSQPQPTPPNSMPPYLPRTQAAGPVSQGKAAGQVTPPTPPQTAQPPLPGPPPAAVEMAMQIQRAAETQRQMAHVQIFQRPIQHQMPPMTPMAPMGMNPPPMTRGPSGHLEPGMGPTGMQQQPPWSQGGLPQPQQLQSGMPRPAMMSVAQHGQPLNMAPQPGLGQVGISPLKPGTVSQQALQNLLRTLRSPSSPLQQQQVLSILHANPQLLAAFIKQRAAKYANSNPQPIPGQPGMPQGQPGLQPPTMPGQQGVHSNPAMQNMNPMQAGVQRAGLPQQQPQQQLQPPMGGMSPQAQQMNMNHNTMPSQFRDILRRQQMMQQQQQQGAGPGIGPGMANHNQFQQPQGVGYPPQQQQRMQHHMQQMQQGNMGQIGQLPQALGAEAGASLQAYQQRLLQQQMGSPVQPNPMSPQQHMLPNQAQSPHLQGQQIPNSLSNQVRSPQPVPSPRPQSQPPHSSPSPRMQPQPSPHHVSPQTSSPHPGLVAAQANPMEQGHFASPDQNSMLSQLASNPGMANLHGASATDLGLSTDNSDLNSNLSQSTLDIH

Cc1ccc(-n2nc(C(=O)N3C[C@@H](C)N[C@@H](C)C3)nc2-c2ccc3c(c2)N(C2CCCC2)[C@H](C)C(=O)N3C)cc1
Activity (RKO [1]): Active
TDI (Cytochrome P450 1A2): Not Active
Activity (MV4-11 [2]): Dose-dependent effect
Activity (A549): Active
Activity (MV4-11 [3]): Dose-dependent effect
microsomal CLint [4]: 28 µL/min/mg
TDI (Cytochrome P450 2C19): Not Active
Activity (MV4-11 [5]): Dose-dependent effect
inhibition in vivo at 25 mg/kg (MV4-11 [6]): 89.7%
AUC(0-inf) [7]: 2340 ng·h/mL
Activity (RKO [8]): Active
inhibition [9]: inactive
inhibition [10]: Active
Activity (MV4-11 [11]): Active
inhibition [12]: Active
Cmax [13]: 87.6 ng/mL
Activity [14]: < 5%
Activity (Homo sapiens): Active
Activity [15]: 70 to 100%
AUC(0-t) [16]: 16700 ng·h/mL
Activity (MV4-11 [17]): Active
AUC(0-inf) [18]: 16800 ng·h/mL
AUC(0-t) [19]: 331 ng·h/mL
AUC(0-t) [20]: 726 ng·h/mL
half-life [21]: 5 h
Cmax [22]: 1900 ng/mL
